# Assays:
# Trichomonas vaginalis = assay: Antitrichomonal activity against Trichomonas vaginalis after 48 hrs by trypan blue exclusion assay; format: functional
# Outline: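 Trophozoites in TYM medium; stock solutions serially diluted in TYM to concentrations up to 0.1 mg/mL, DMSO/TYM as vehicle control. Parasites added, incubated anaerobically at 37 °C, viability checked by trypan blue exclusion under microscope (200×) from 3 to 48 h. MIC = lowest concentration with all cells dead at 48 h. Metronidazole reference; run three times.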
# Spermatozoa = assay: Sperimcidal activity against human spermatozoa assessed as sperm motility at 1 % drug solution%; format: functional
# Outline: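 Drop of sperm–compound mixture placed on slide under cover glass, examined by phase contrast microscopy in five fields; percentage of motile spermatozoa scored visually within 30–40 s. N-9 as reference control; some compounds tested as D-(-)-tartrate salts.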
# Sporothrix schenckii = assay: Antifungal activity against Sporothrix schenckii after 48 hrs by broth microdilution technique; format: functional
# Outline: (§1)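 Broth microdilution MIC per NCCLS guidelines in RPMI 1640 buffered with MOPS; starting inoculum of test culture 1–5 × 10³ CFU/mL.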
# Aspergillus fumigatus = assay: Antifungal activity against Aspergillus fumigatus after 48 hrs by broth microdilution technique; format: functional; outline: as §1
# [1] = tested on: Trichophyton mentagrophytes; assay: Antifungal activity against Trichophyton mentagrophytes after 48 hrs by broth microdilution technique; format: functional; outline: as §1
# HeLa = assay: Cytotoxicity against human HeLa cells at 200 ug/ml after 24 hrs by MTT assay; format: cell-based
# Outline: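 HeLa cells seeded at 5.0 × 10⁴ per well in DMEM with 10% FCS, 24 h at 37 °C in 5% CO₂; medium replaced with fresh medium containing test dilutions, 10% DMSO vehicle in control wells. After a further 24 h, MTT added; formazan dissolved in DMSO, OD read at 540 nm. Mean ± SE of 3 estimations.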
# Candida albicans = assay: Antifungal activity against Candida albicans after 48 hrs by broth microdilution technique; format: functional; outline: as §1
# Candida parapsilosis = assay: Antifungal activity against Candida parapsilosis after 48 hrs by broth microdilution technique; format: functional; conditions: Lodderomyces parapsilosis; outline: as §1
# Cryptococcus neoformans = assay: Antifungal activity against Cryptococcus neoformans after 48 hrs by broth microdilution technique; format: functional; outline: as §1
SMILES,MIC (Trichomonas vaginalis),Activity (Spermatozoa),MIC (Sporothrix schenckii),MIC (Aspergillus fumigatus),MIC [1],Activity (HeLa),MIC (Candida albicans),MIC (Candida parapsilosis),MIC (Cryptococcus neoformans)
Cc1ncc([N+](=O)[O-])n1CCOC(=O)CCN1CCN(c2ccc(F)cc2)CC1,1.54 µM,88.24%,> 50 µg/mL,> 50 µg/mL,50 µg/mL,Non-toxic,> 50 µg/mL,> 50 µg/mL,> 50 µg/mL
Cc1ncc([N+](=O)[O-])n1CCOS(C)(=O)=O,5.02 µM,94.12%,50 µg/mL,> 50 µg/mL,> 50 µg/mL,–,> 50 µg/mL,> 50 µg/mL,> 50 µg/mL
Cc1ncc([N+](=O)[O-])n1CCOC(=O)CCn1ccnc1[N+](=O)[O-],9.25 µM,100%,> 50 µg/mL,> 50 µg/mL,50 µg/mL,Non-toxic,> 50 µg/mL,> 50 µg/mL,> 50 µg/mL
Cc1ncc([N+](=O)[O-])n1CCOC(=O)CCn1c([N+](=O)[O-])cnc1C,20.6 µM,88.24%,> 50 µg/mL,> 50 µg/mL,50 µg/mL,Non-toxic,> 50 µg/mL,> 50 µg/mL,> 50 µg/mL
Cc1ncc([N+](=O)[O-])n1CCSC(=S)N1CCN(c2ccc([N+](=O)[O-])cc2)CC1,2.87 µM,41.18%,> 50 µg/mL,> 50 µg/mL,> 50 µg/mL,Non-toxic,> 50 µg/mL,> 50 µg/mL,> 50 µg/mL
Cc1ncc([N+](=O)[O-])n1CCOC(=O)CCn1ccnc1,10.7 µM,100%,> 50 µg/mL,> 50 µg/mL,50 µg/mL,Non-toxic,> 50 µg/mL,> 50 µg/mL,> 50 µg/mL
CS(=O)(=O)[O-].Cc1ncc([N+](=O)[O-])n1CC[n+]1ccccc1,9.53 µM,85.09%,> 50 µg/mL,> 50 µg/mL,> 50 µg/mL,Non-toxic,> 50 µg/mL,> 50 µg/mL,> 50 µg/mL
Cc1ncc([N+](=O)[O-])n1CCn1ccnc1,14.1 µM,92.36%,50 µg/mL,> 50 µg/mL,> 50 µg/mL,Non-toxic,25 µg/mL,> 50 µg/mL,> 50 µg/mL
C=CC(=O)OCCn1c([N+](=O)[O-])cnc1C,42.2 µM,70.59%,50 µg/mL,> 50 µg/mL,50 µg/mL,Non-toxic,> 50 µg/mL,> 50 µg/mL,50 µg/mL
Cc1ncc([N+](=O)[O-])n1CCOC(=O)CCn1nnc2ccccc21,27.6 µM,95.734%,> 50 µg/mL,> 50 µg/mL,50 µg/mL,Non-toxic,> 50 µg/mL,> 50 µg/mL,> 50 µg/mL
Cc1ncc([N+](=O)[O-])n1CCOC(=O)CCn1cncn1,21.3 µM,100%,> 50 µg/mL,> 50 µg/mL,50 µg/mL,Non-toxic,> 50 µg/mL,> 50 µg/mL,> 50 µg/mL
Cc1ncc([N+](=O)[O-])n1CCSC(=S)N1CCN(c2ncccn2)CC1,25.4 µM,94.12%,> 50 µg/mL,> 50 µg/mL,50 µg/mL,Non-toxic,> 50 µg/mL,> 50 µg/mL,> 50 µg/mL
Cc1ncc([N+](=O)[O-])n1CCCl,6.6 µM,58.82%,50 µg/mL,> 50 µg/mL,> 50 µg/mL,–,> 50 µg/mL,> 50 µg/mL,50 µg/mL
CC(=O)OCCn1c([N+](=O)[O-])cnc1C,23.5 µM,82.35%,> 50 µg/mL,> 50 µg/mL,> 50 µg/mL,–,> 50 µg/mL,> 50 µg/mL,> 50 µg/mL
Cc1ncc([N+](=O)[O-])n1CCOC(=O)CCl,10.1 µM,98.37%,> 50 µg/mL,> 50 µg/mL,25 µg/mL,–,> 50 µg/mL,> 50 µg/mL,> 50 µg/mL
Cc1ncc([N+](=O)[O-])n1CCOC(=O)CCN1CCN(c2ccc([N+](=O)[O-])cc2)CC1,1.45 µM,82.35%,> 50 µg/mL,> 50 µg/mL,50 µg/mL,Non-toxic,> 50 µg/mL,> 50 µg/mL,> 50 µg/mL
Cc1ncc([N+](=O)[O-])n1CCSC(=S)N1CCOCC1,1.98 µM,70.59%,50 µg/mL,> 50 µg/mL,50 µg/mL,Non-toxic,> 50 µg/mL,> 50 µg/mL,> 50 µg/mL
Cc1ncc([N+](=O)[O-])n1CCSC(=S)N1CCCCC1,1 µM,70.59%,25 µg/mL,> 50 µg/mL,50 µg/mL,Non-toxic,> 50 µg/mL,> 50 µg/mL,> 50 µg/mL
CCN(CC)C(=S)SCCn1c([N+](=O)[O-])cnc1C,1.03 µM,100%,25 µg/mL,> 50 µg/mL,25 µg/mL,Non-toxic,50 µg/mL,> 50 µg/mL,50 µg/mL
OC(Cn1cncn1)(Cn1cncn1)c1ccc(F)cc1F [FLUCONAZOLE],–,–,2 µg/mL,2 µg/mL,1 µg/mL,Non-toxic,0.5 µg/mL,1 µg/mL,1 µg/mL
Cc1ncc([N+](=O)[O-])n1CCOC(=S)[S-].[Na+] [METRONIDAZOLE XANTHATE],112 µM,90.24%,> 50 µg/mL,> 50 µg/mL,> 50 µg/mL,Non-toxic,> 50 µg/mL,> 50 µg/mL,> 50 µg/mL
Cc1ncc([N+](=O)[O-])n1CCO [METRONIDAZOLE],11.7 µM,100%,–,–,–,Non-toxic,–,–,–
CCCCCCCCCc1ccc(OCCOCCOCCOCCOCCOCCOCCOCCOCCO)cc1 [NONOXYNOL 9],60.8 µM,0%,–,–,–,–,> 50 µg/mL,50 µg/mL,–

# — ChEMBL document CHEMBL1153733, “Imidazole derivatives as possible microbicides with dual protection” (Eur J Med Chem, 2010)
